Published values collected from several papers.
Lines come from different studies, so protocols differ.
Sample: plasma

Structure (SMILES) | system | setting | Tmax [h]
N#Cc1cccc(-c2ccc3ncc(-c4cc(F)cc(F)c4)c(N4CCC(N)CC4)c3c2)c1O | male human | oral, 20 mg, single dose | 1.5
OC[C@H]1O[C@@H](c2cc(Cc3ccc(C4CC4)cc3)c(Cl)c3c2CCO3)[C@H](O)[C@@H](O)[C@@H]1O | human | oral, 0.3 mg, single dose, fasted, healthy volunteers | 1.25
C[C@@H](Oc1ccc(S(C)(=O)=O)cc1C(=O)N1C[C@@H]2C[C@]2(c2cc(C(F)(F)F)on2)C1)C(F)(F)F | human | oral, 10 mg, single dose, fed | 2.5
CC1(C)CC[C@]2(NC(=O)C(C)(F)F)CC[C@]3(C)[C@H](C(=O)C=C4[C@@]5(C)C=C(C#N)C(=O)C(C)(C)[C@@H]5CC[C@]43C)[C@@H]2C1 | human | oral, 150 mg, single dose | 12
CC(C)n1cc(C#N)c2cc(-n3cc(C(=O)O)cn3)ccc21 | human | oral, 25 mg, single dose, fasted, healthy volunteers | 3.26
COc1ccc2c(c1)CN(C(=O)CCN1CCC(Cc3ccccc3)CC1)CC[S@@+]2[O-] | male human | intravenous, 0.15 mg/kg, healthy volunteers | 0
COc1ccc(-c2c(Nc3ccccn3)[nH]c3c(C4=CCCCC4)c(-c4ccccc4)nn3c2=O)cc1 | human | oral, 200 mg twice daily, multiple doses, patients | 1
CC(=O)N(C)[C@H]1CCN(C(=O)c2cnc3c(c2)C[C@](C)(c2ccc(F)cc2)N3)C1 | male human | oral, 30 mg, multiple doses, once daily, steady state | 0.75
O=C(COc1ccc(Cl)cc1)NC12CC(c3nnc([C@H]4C[C@@H](OC(F)(F)F)C4)o3)(C1)C2 | human | oral, 45 mg, single dose, fasted, healthy volunteers | 8.02
